Assay results from different studies.
Compare with care: the assays were run in different laboratories.
Target: Mitogen-activated protein kinase 1 (MAPK1, Homo sapiens, UniProt P28482)

SMILES | test | conditions | measurement | result
CCCCC(=O)Nc1ccc(-c2ccc3ncn(CCC)c(=O)c3c2)cn1 | binding, competition with immobilised ligand | 0.5 µM | remaining binding | 89%
C=CC(=O)N1CCC([C@@H]2CCNc3c(C(N)=O)c(-c4ccc(Oc5ccccc5)cc4)nn32)CC1 | enzyme activity, inhibitor | 1 µM | inhibition | 10%
C[C@H]1CC[C@H](n2c3cnccc3c3cnc(Nc4ccc5c(n4)CCN(C(=O)CO)C5)nc32)CC1 | cell-free assay | 1 µM | remaining signal | 100%
CC#CC(=O)N1CCC[C@H]1c1nc(-c2ccc(C(=O)Nc3ccccn3)cc2)c2c(N)nccn12 | enzyme activity, inhibitor | 1 µM | inhibition | 3%
Cc1cc(O)c(-c2ccc([C@@H](C)CN(C)C)cc2)c2c1[nH]c(=O)c1sccc12 | enzyme activity, inhibitor | 0.1 µM | inhibition | 6.8%
COc1ccc2[nH]c3c4[nH]c5ccc(OC)cc5c4c4c(c3c2c1)C(=O)NC4=O | binding | 1 µM | remaining binding | 76%
O=C1C=C(Nc2ccc(OCc3cn(Cc4ccccc4)nn3)cc2)C(=O)c2ccccc21 | enzyme activity, inhibitor, radiometric | 10 µM | inhibition | 18%
C#Cc1cc(-c2cc(Nc3nc(N[C@@H](C)c4ccc(F)cn4)ncc3Cl)n[nH]2)ccc1C=O | enzyme activity, inhibitor | 0.2 µM | inhibition | 10.4%
COc1ccc2oc(-c3ccc4nc(N)oc4c3)c/c(=N\c3ccccc3NC(=O)CCN)c2c1 | binding | 1 µM | remaining binding | 97%
